# Assay results reported in ChEMBL document CHEMBL1154907, “Synthesis and preclinical evaluations of 2-(2-fluorophenyl)-6,7-methylenedioxyquinolin-4-one monosodium phosphate (CHM-1-P-Na) as a potent antitumor agent” (J Med Chem, 2010).
# Experiments:
# NCI-H226 = experiment: Growth inhibition of human NCI-H226 cells by SRB assay; type: functional
# How it was run: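 Human cancer cell panel; five concentrations from 10^-4 to 10^-8 M; growth measured by sulforhodamine B colorimetric method; GI50, TGI and LC50 derived from computer-analysed dose-response curves.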
# [1] = Toxicity in ip dosed nude mouse assessed as maximum tolerated dose; type: organism-based; details: in vivo
# [2] = Mean residence time in CD1 mouse at 10 mg/kg, ip; type: ADME, organism-based; design: dose 10 mg/kg, route intraperitoneal; details: in vivo
# How it was run: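 Male CD-1 (Crl.) mice, 22-24 g, single 10 mg/kg ip bolus of parent drug in cremophor/DMSO/saline (20/5/75, v/v; 2 mg/mL, 5 mL/kg). Blood sampled at 0, 5, 15, 30 min, 1, 1.5, 2, 4, 6, 9, 24, 27 h, three mice per time point. Plasma extracted with acetonitrile, analysed by LC-MS/MS. Parameters calculated from mean plasma concentrations.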
compound,measurement,setting,value
O=c1cc(-c2ccccc2F)[nH]c2cc3c(cc12)OCO3,GI50,NCI-H226; NCI-H226,355 nM
same,CC50,"NCI-H226; NCI-H226, read-out: pLC50 (converted)",> 100 µM
same,TGI,"NCI-H226; NCI-H226, read-out: pTGI",> 100 µM
same,MTD,[1],200 mg/kg
same,MRT,[2],7.3 h
